# According to ChEMBL document CHEMBL1149846, “The role of lipophilicity in determining binding affinity and functional activity for 5-HT2A receptor ligands” (Bioorg Med Chem, 2008):
# What was measured:
# [1] = target: 5-hydroxytryptamine receptor 2A (Rattus norvegicus) (UniProt P14842); assay: Agonist activity at Sprague-Dawley rat 5HT2A receptor by drug discrimination assay; assay type: functional; conditions: filed as agonist
# [2] = target: T1, 5-hydroxytryptamine receptor 2A (Rattus norvegicus, UniProt P14842); assay: Displacement of [3H]ketanserin from 5HT2A receptor in Sprague-Dawley rat brain by liquid scintillation spectroscopy
# T1 sequence (P14842 whole entry): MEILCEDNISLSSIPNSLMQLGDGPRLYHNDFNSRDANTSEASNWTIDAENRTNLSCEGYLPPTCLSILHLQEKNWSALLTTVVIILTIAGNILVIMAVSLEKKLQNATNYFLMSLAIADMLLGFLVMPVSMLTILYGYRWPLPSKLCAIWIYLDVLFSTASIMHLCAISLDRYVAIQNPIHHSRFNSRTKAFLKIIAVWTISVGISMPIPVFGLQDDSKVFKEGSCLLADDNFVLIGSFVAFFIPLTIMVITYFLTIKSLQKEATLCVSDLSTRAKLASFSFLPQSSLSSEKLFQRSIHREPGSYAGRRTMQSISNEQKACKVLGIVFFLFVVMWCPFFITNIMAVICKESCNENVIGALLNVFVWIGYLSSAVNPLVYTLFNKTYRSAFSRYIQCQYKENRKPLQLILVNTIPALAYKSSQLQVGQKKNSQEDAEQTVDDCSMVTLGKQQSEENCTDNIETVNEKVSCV
# [3] = target: 5-hydroxytryptamine receptor 2A (Rattus norvegicus) (UniProt P14842); assay: Antagonist activity at Sprague-Dawley rat 5HT2A receptor by drug discrimination assay; assay type: functional; conditions: filed as antagonist
# [4] = target: T1, 5-hydroxytryptamine receptor 2A; assay: Displacement of [3H]MDL100907 from 5HT2A receptor in Sprague-Dawley rat brain by liquid scintillation spectroscopy
# Method in brief: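 Frontal cortex from male Sprague-Dawley rat brains, washed in 50 mM Tris-HCl pH 7.4 and resuspended in buffer with 0.5 mM Na2EDTA, 10.0 μM pargyline, 5.7 mM CaCl2 and 0.1% ascorbate. Cinanserin (10 μM) defined nonspecific binding. Bound label was collected by GF/C filtration and counted. Values from ≥3 experiments, each in triplicate.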
# Chain of 5-hydroxytryptamine receptor 2A (Rattus norvegicus) (P14842 whole entry): as above
SMILES,Efficacy [1],Ki [2] [µM],Efficacy [3],Ki [4] [µM]
COc1cc(CC(C)N)c(OC)cc1I (racemic),Agonist,0.019,–,–
NCCc1c2c(c(Br)c3c1OCC3)OCC2,Agonist,–,–,–
COc1cc(C)cc(OC)c1CC(C)N (racemic),Agonist,0.351,–,–
CSc1cc(CC(C)N)c(SC)cc1C (racemic),–,0.177,Antagonist,–
COc1cc(CCN)cc(OC)c1OCCc1ccccc1,–,0.059,Antagonist,–
CSc1c2c(c(CC(C)N)c3c1OCC3)CCO2 (racemic),–,–,–,0.476
Cc1nc2sccn2c(=O)c1CCN1CCC(=C(c2ccc(F)cc2)c2ccc(F)cc2)CC1,–,–,Antagonist,–
NCCc1c2c(cc3c1OCC3)OCC2,Agonist,–,–,–
COc1cc(CC(C)N)c(OC)cc1Br (racemic),Agonist,–,–,–
CN(C)CCc1c[nH]c2ccsc12,–,–,Antagonist,4.61
CC(N)Cc1c2c(c(Br)c3c1OCC3)OCC2 (racemic),Agonist,–,–,–
CN(C)CCc1c[nH]c2sccc12,–,–,Antagonist,3.68
CN(C)CCc1c[nH]c2cccc(O)c12 [PSILOCIN],Agonist,–,–,0.323
COc1cc(CCN)cc(OC)c1OC,Agonist,–,–,–
CCc1cc(OC)c(CC(C)N)cc1OC (racemic),Agonist,–,–,–
CC(N)Cc1c2ccccc2c(Br)c2ccccc12 (racemic),–,–,Antagonist,0.313
COc1cc2c(cc1Br)OCCC(N)C2 (racemic),–,0.422,–,–
COc1cc(C(F)(F)F)c(OC)cc1CC(C)N (racemic),Agonist,0.033,–,–
COc1cc(CC(C)N)c(OC)cc1C (racemic) [DOM],–,0.1,–,–
CC(N)Cc1c2ccoc2c(Br)c2ccoc12 (racemic),Agonist,–,–,–
CN(C)CCc1c[nH]c2ccccc12,Agonist,–,–,1.64
CC(N)Cc1cc(F)c(Br)cc1F (racemic),–,–,Antagonist,2.51
